The text below walks through data of ChEMBL document CHEMBL3097996, “Rational design and synthesis of topoisomerase I and II inhibitors based on oleanolic acid moiety for new anti-cancer drugs” (Bioorg Med Chem, 2014).

Test [1] deals with T1, DNA topoisomerase 1 (Homo sapiens) (UniProt P11387).
T1 sequence (whole entry): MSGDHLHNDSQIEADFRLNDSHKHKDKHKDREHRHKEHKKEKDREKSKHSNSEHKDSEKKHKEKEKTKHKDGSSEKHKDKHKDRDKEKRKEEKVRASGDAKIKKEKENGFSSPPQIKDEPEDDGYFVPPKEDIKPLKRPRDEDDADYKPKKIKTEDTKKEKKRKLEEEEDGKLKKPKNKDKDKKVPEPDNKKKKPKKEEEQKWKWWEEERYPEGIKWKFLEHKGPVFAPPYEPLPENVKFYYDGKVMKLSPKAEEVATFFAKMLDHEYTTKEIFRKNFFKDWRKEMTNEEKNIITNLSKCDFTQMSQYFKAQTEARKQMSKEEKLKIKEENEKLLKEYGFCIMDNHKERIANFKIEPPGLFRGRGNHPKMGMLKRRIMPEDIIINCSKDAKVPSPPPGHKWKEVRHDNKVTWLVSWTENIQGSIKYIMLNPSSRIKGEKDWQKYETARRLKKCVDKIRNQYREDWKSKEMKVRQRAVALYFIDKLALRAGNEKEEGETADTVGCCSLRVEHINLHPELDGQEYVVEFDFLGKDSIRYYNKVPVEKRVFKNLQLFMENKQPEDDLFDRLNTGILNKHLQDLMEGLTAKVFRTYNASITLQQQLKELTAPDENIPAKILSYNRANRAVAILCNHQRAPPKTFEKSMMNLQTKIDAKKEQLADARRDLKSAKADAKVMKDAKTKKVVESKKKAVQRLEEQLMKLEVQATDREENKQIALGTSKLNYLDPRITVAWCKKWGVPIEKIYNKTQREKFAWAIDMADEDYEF
The experiment in a line: Inhibition of topoisomerase 1 (unknown origin)-mediated relaxation of supercoiled plasmid DNA assessed as intensity of supercoiled DNA after 30 mins by agarose gel electrophoresis relative to camptothecin. Put shortly: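 Topo I (2 U) relaxation of 250 ng supercoiled plasmid at pH 7.9 in Tris/NaCl/EDTA/BSA/spermidine/glycerol buffer, 37 °C for 30 min, with matched DMSO. Stopped with SDS, proteinase K digestion, 1% agarose TAE gel, ethidium stain. Supercoiled-band intensity of each compound is divided by that of the camptothecin control.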

Test [2] deals with DNA topoisomerase 2-alpha (Homo sapiens) (UniProt P11388). The experiment in a line: Inhibition of topoisomerase 2 (unknown origin)-mediated kinetoplast DNA decatenation assessed as intensity of supercoiled DNA after 30 mins by agarose gel electrophoresis relative to etoposide. Put shortly:
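kDNA with 2 U topoisomerase II, 37 °C for 30 min, then proteinase K for 15 min at 37 °C and a 1% agarose TAE gel at 1 V/cm. Supercoiled-DNA band intensity was measured, and each compound's value was standardized by dividing it by the etoposide value.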

Test [3] has as its target T1, DNA topoisomerase 1 (Homo sapiens). As to the kind of experiment: Inhibition of topoisomerase 1 (unknown origin)-mediated relaxation of supercoiled plasmid DNA assessed as concentration of the compound exhibiting activity of 100 uM camptothecin after 30 mins by agarose gel electrophoresis.
For test [4], the target named is DNA topoisomerase 2-alpha (Homo sapiens) (UniProt P11388). As to the kind of experiment: Inhibition of topoisomerase 2 (unknown origin)-mediated kinetoplast DNA decatenation assessed as concentration of the compound exhibiting activity of 100 uM etoposide after 30 mins by agarose gel electrophoresis.
Chain of DNA topoisomerase 2-alpha (Homo sapiens) (P11388 whole entry): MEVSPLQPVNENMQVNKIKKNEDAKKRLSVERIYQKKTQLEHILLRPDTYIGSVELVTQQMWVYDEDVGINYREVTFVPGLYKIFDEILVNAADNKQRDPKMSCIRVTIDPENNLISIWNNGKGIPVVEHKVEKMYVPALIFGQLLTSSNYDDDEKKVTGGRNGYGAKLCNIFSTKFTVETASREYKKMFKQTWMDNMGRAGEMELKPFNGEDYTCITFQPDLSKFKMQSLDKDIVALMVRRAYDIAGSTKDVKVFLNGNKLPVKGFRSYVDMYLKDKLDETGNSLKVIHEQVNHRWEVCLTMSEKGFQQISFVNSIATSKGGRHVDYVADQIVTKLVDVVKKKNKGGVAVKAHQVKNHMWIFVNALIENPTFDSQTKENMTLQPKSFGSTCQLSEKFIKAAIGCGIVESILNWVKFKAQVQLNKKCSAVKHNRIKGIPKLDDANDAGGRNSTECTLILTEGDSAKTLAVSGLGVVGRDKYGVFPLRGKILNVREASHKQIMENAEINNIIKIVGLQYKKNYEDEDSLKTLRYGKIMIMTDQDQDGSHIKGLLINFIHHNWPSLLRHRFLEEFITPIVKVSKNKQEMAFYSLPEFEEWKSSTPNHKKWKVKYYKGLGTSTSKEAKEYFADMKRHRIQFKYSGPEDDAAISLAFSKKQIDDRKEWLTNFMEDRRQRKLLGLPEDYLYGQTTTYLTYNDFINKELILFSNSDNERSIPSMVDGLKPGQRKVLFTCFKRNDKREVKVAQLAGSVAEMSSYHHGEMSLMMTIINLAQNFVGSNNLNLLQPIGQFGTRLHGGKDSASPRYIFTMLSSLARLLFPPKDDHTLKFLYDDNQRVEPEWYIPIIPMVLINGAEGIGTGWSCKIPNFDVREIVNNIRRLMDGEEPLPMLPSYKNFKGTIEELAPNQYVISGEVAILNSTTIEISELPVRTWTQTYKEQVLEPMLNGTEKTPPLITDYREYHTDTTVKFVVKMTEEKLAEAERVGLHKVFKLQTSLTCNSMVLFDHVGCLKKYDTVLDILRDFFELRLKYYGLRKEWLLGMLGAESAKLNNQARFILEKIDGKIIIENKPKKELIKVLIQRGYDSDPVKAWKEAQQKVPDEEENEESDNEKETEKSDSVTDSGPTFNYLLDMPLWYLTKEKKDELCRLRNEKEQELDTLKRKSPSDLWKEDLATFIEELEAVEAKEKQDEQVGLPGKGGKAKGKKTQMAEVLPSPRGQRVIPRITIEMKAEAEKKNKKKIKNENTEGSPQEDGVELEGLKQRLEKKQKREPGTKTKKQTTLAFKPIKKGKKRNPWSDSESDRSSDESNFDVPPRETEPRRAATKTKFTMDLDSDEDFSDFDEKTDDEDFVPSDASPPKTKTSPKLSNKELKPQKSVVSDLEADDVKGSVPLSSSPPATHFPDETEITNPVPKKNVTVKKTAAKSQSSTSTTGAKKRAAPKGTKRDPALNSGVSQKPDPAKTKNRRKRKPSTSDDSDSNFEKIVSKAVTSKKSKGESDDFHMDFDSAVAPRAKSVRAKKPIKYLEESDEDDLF
Test [5] has the same target. As to the kind of experiment: Inhibition of topoisomerase 2 (unknown origin)-mediated kinetoplast DNA decatenation at 100 uM after 30 mins by agarose gel electrophoresis.
In test [6] the target is T1, DNA topoisomerase 1 (Homo sapiens). As to the kind of experiment: Inhibition of topoisomerase 1 (unknown origin)-mediated relaxation of supercoiled plasmid DNA at 100 uM after 30 mins by agarose gel electrophoresis.

The structures appear in SMILES notation. Calls of active or inactive are those of the source. The calls are words filed in the database; no cut-off is given here.

Consider `C=CCNC(=O)O[C@H]1CC[C@]2(C)[C@H]3CC=C4[C@@H]5CC(C)(C)CC[C@]5(C(=O)O)CC[C@@]4(C)[C@]3(C)CC[C@H]2C1(C)C`, for which the fold change (FC) in test [1] came to 1.57; in test [2] it was 1.26. The Activity was 15.2 µM in test [3] and 53 µM in test [4].
Take `CC1(C)CC[C@]2(C(=O)NS(=O)(=O)c3ccccc3)CC[C@]3(C)C(=CC[C@@H]4[C@@]5(C)CC[C@H](OC(=O)NS(=O)(=O)c6ccccc6)C(C)(C)[C@@H]5CC[C@]43C)[C@@H]2C1`: the values for the fold change (FC) in test [1] and in test [2] were 1.36 and 0.91, respectively. The Activity in test [3] was found to be 23.1 µM.
With `CC1(C)CC[C@]2(C(=O)Nc3cccc4ccccc34)CC[C@]3(C)C(=CC[C@@H]4[C@@]5(C)CC[C@H](OC(=O)Nc6cccc7ccccc67)C(C)(C)[C@@H]5CC[C@]43C)[C@@H]2C1`, the inhibition entry in test [5] was “Active”. For the same molecule, the fold change (FC) worked out at 1.55 in test [1] and 1.07 in test [2]. In addition, in test [3], the Activity turned out to be 17.4 µM.
`CC1(C)CC[C@]2(C(=O)O)CC[C@]3(C)C(=CC[C@@H]4[C@@]5(C)CC[C@H](OC(=O)Nc6ccc(-c7ccccc7)cc6)C(C)(C)[C@@H]5CC[C@]43C)[C@@H]2C1`: the fold change (FC) was found to be 0.79 in test [1] and 1.21 in test [2]. Also, the Activity in test [4] amounted to 46.5 µM.
For `CC1(C)CC[C@]2(C(=O)NCc3ccccc3)CC[C@]3(C)C(=CC[C@@H]4[C@@]5(C)CC[C@H](OC(=O)NCc6ccccc6)C(C)(C)[C@@H]5CC[C@]43C)[C@@H]2C1`, the fold change (FC) in test [1] was 1.42; in test [2], 1.21. In addition, the Activity in test [3] worked out at 25.4 µM; in test [4], 57 µM.
In the same order, the values of `CC1(C)CC[C@]2(C(=O)O)CC[C@]3(C)C(=CC[C@@H]4[C@@]5(C)CC[C@H](OC(=O)NCc6ccccc6)C(C)(C)[C@@H]5CC[C@]43C)[C@@H]2C1` are 1.64, 1.12, 16.1 µM and 68 µM.
In the same order, the values of `CC1(C)CC[C@]2(C(=O)O)CC[C@]3(C)C(=CC[C@@H]4[C@@]5(C)CC[C@H](O)C(C)(C)[C@@H]5CC[C@]43C)[C@@H]2C1` are 0.84, 0.74, 265 µM and 276 µM.
For the molecule `COc1cc([C@@H]2c3cc4c(cc3[C@@H](O[C@@H]3O[C@@H]5CO[C@@H](C)O[C@H]5[C@H](O)[C@H]3O)[C@H]3COC(=O)[C@H]23)OCO4)cc(OC)c1O`, the inhibition result in test [5] is “Active”.
Take `CC1(C)CC[C@]2(C(=O)O)CC[C@]3(C)C(=CC[C@@H]4[C@@]5(C)CC[C@H](OC(=O)Nc6cccc7ccccc67)C(C)(C)[C@@H]5CC[C@]43C)[C@@H]2C1`: the inhibition entry in test [5] was “Active”. In addition, the fold change (FC) came out at 0.4 in test [1] and 1.03 in test [2].
Take `CC1(C)CC[C@]2(C(=O)O)CC[C@]3(C)C(=CC[C@@H]4[C@@]5(C)CC[C@H](OS(=O)(=O)c6ccccc6)C(C)(C)[C@@H]5CC[C@]43C)[C@@H]2C1`: the values for the fold change (FC) in test [1] and in test [2] were 0.54 and 0.92, respectively.
For the molecule `CC1(C)CC[C@]2(C(=O)NCc3ccccc3)CC[C@]3(C)C(=CC[C@@H]4[C@@]5(C)CC[C@H](O)C(C)(C)[C@@H]5CC[C@]43C)[C@@H]2C1`, the inhibition entry in test [5] and in test [6] was “Active” each time. Also, the fold change (FC) was 0.98 in test [1] and 1.07 in test [2].
